Laboratory results published in ChEMBL document CHEMBL1144277, “Acyl sulfonamide anti-proliferatives. Part 2: activity of heterocyclic sulfonamide derivatives” (Bioorg Med Chem Lett, 2005).

Assays:
[1] = Inhibitory concentration against Vascular Endothelial Growth Factor dependent Human Umbilical Vascular Endothelial Cells (VEGF-HUVEC); format: functional
Method in brief: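 Anti-proliferative IC50 measured in HUVEC whose growth depends on VEGF; reported values are means of at least three experiments.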

[2] = Zone of inhibition by the compound against Normal fibroblasts at dose of 200 ug/disk; Range 0-400; format: functional
Method in brief: (§1)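 Soft-agar disk diffusion assay on L1210 leukemia cells or normal fibroblasts, with the agent applied on a disk at the stated µg per disk. The zone of inhibition is recorded in zone units (200 units = 6.5 mm), and a zero zone denotes no inhibition.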

L1210 [3] = assay: Zone of inhibition by the compound against L1210 Cells at dose of 200 ug/disk; Range 0-250; format: functional, Mus musculus; method in brief: as §1
HCT-116 [4] = assay: Zone of inhibition by the compound against HCT116 human tumor cells at dose of 200 ug/disk; format: functional
Method in brief: (§2)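 HCT116 colon carcinoma cells in a soft-agar disk diffusion assay, giving a qualitative measure of cytotoxicity. The test agent is applied on a disk at the stated µg per disk. The zone of inhibition is read in zone units (200 units = 6.5 mm), and a zero zone means no inhibition.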

L1210 [5] = assay: Zone of inhibition by the compound against L1210 Cells at dose of 200 ug/disk; No inhibition; format: functional, Mus musculus; method in brief: as §1
HCT-116 [6] = assay: Zone of inhibition by the compound against HCT116 human tumor cells at dose of 115 ug/disk; format: functional; method in brief: as §2
[7] = Zone of inhibition by the compound against Normal fibroblasts at dose of 210 ug/disk; Range 0-370; format: functional; method in brief: as §1
L1210 [8] = assay: Zone of inhibition by the compound against L1210 Cells at dose of 210 ug/disk;; format: functional, Mus musculus; method in brief: as §1
HCT-116 [9] = assay: Zone of inhibition by the compound against HCT116 human tumor cells at dose of 210 ug/disk; format: functional; method in brief: as §2
[10] = Zone of inhibition by the compound against Normal fibroblasts at dose of 210 ug/disk; Range 0-270; format: functional; method in brief: as §1
L1210 [11] = assay: Zone of inhibition by the compound against L1210 Cells at dose of 210 ug/disk; Range 200-270; format: functional, Mus musculus; method in brief: as §1
HCT-116 [12] = assay: Zone of inhibition by the compound against HCT116 human tumor cells at dose of 210 ug/disk; Range 470-530; format: functional; method in brief: as §2
[13] = Zone of inhibition by the compound against Normal fibroblasts at dose of 210 ug/disk; Range 0-400; format: functional; method in brief: as §1
L1210 [14] = assay: Zone of inhibition by the compound against L1210 Cells at dose of 210 ug/disk; No inhibition; format: functional, Mus musculus; method in brief: as §1
[15] = Zone of inhibition by the compound against Normal fibroblasts at dose of 190 ug/disk; Range 0-350; format: functional; method in brief: as §1
L1210 [16] = assay: Zone of inhibition by the compound against L1210 Cells at dose of 190 ug/disk; No inhibition; format: functional, Mus musculus; method in brief: as §1
HCT-116 [17] = assay: Zone of inhibition by the compound against HCT116 human tumor cells at dose of 190 ug/disk; format: functional; method in brief: as §2
L1210 [18] = assay: Zone of inhibition by the compound against L1210 Cells at dose of 210 ug/disk; Range 0-60; format: functional, Mus musculus; method in brief: as §1
[19] = Zone of inhibition by the compound against Normal fibroblasts at dose of 210 ug/disk; Range 0-330; format: functional; method in brief: as §1

Row | Structure (SMILES) | IC50 [1] | also measured
1 | O=C(NS(=O)(=O)c1cccc2ccsc12)c1ccc(Cl)cc1Cl | 4.16 µM | 
2 | O=C(NS(=O)(=O)c1cc(Br)c(Br)s1)c1ccc(Cl)cc1Cl | 0.22 µM | 
3 | COc1ncc(S(=O)(=O)NC(=O)c2ccc(Cl)cc2Cl)s1 | 0.54 µM | 
4 | CCc1nc(S(=O)(=O)NC(=O)c2ccc(Cl)cc2Cl)c[nH]1 | > 20 µM | 
5 | CCc1ncc(S(=O)(=O)NC(=O)c2ccc(Cl)cc2Cl)s1 | 0.6 µM | 
6 | O=C(NS(=O)(=O)c1ccc2c(c1)OCCO2)c1ccc(Cl)cc1Cl | 0.4 µM | Zone of inhibition [2]: 400 zone of inhibition units; Zone of inhibition (L1210 [3]): 250 zone of inhibition units; Zone of inhibition (HCT-116 [4]): 580 zone of inhibition units
7 | O=C(NS(=O)(=O)c1ccc2sccc2c1)c1ccc(Cl)cc1Cl | 0.62 µM | 
8 | O=C(NS(=O)(=O)c1ccc2ccoc2c1)c1ccc(Cl)cc1Cl | 0.59 µM | 
9 | O=C(NS(=O)(=O)c1ccc(Cl)s1)c1ccc(Cl)cc1Cl | 0.36 µM | 
10 | O=C(NS(=O)(=O)c1cccc2ccoc12)c1ccc(Cl)cc1Cl | 5.21 µM | 
11 | O=C(NS(=O)(=O)c1ccc2c(c1)OCO2)c1ccc(Cl)cc1Cl | 0.48 µM | Zone of inhibition [2]: 400 zone of inhibition units; Zone of inhibition (HCT-116 [4]): 610 zone of inhibition units; Zone of inhibition (L1210 [5]): 0 zone of inhibition units
12 | O=C(NS(=O)(=O)c1ccccc1)c1ccc(Cl)cc1Cl |  | Zone of inhibition (HCT-116 [6]): 700 zone of inhibition units
13 | COC(=O)c1ccc(S(=O)(=O)NC(=O)c2ccc(Cl)cc2Cl)s1 | 1.39 µM | 
14 | O=C(NS(=O)(=O)c1ccc(Cl)cc1)c1ccc(Cl)cc1Cl |  | Zone of inhibition (HCT-116 [4]): 660 zone of inhibition units
15 | Cc1ncc(S(=O)(=O)NC(=O)c2ccc(Cl)cc2Cl)s1 | 1.18 µM | 
16 | O=C(NS(=O)(=O)c1cccc2sccc12)c1ccc(Cl)cc1Cl | 3.3 µM | 
17 | O=C(NS(=O)(=O)c1cc(Cl)cs1)c1ccc(Cl)cc1Cl | 0.39 µM | 
18 | O=C(NS(=O)(=O)c1cc2ccccc2s1)c1ccc(Cl)cc1Cl | 0.96 µM | Zone of inhibition [7]: 370 zone of inhibition units; Zone of inhibition (L1210 [8]): 100 zone of inhibition units; Zone of inhibition (HCT-116 [9]): 500 zone of inhibition units

Row | Structure (SMILES) | IC50 [1] | also measured
19 | O=C(NS(=O)(=O)c1ccc2ccccc2c1)c1ccc(Cl)cc1Cl | 0.8 µM | Zone of inhibition [10]: 270 zone of inhibition units; Zone of inhibition (L1210 [11]): 270 zone of inhibition units; Zone of inhibition (HCT-116 [12]): 530 zone of inhibition units
20 | O=C(NS(=O)(=O)c1cccc2cc[nH]c12)c1ccc(Cl)cc1Cl | 3.04 µM | 
21 | O=C(NS(=O)(=O)c1ccc(Cl)c(Cl)c1)c1ccc(Cl)cc1Cl |  | Zone of inhibition (HCT-116 [4]): 560 zone of inhibition units
22 | O=C(NS(=O)(=O)c1ccc2c(c1)CCO2)c1ccc(Cl)cc1Cl | 0.43 µM | Zone of inhibition [13]: 400 zone of inhibition units; Zone of inhibition (HCT-116 [9]): 680 zone of inhibition units; Zone of inhibition (L1210 [14]): 0 zone of inhibition units
23 | Cc1ccc(S(=O)(=O)NC(=O)c2ccc(Cl)cc2Cl)s1 | 0.6 µM | 
24 | O=C(NS(=O)(=O)c1cccs1)c1ccc(Cl)cc1Cl | 0.54 µM | Zone of inhibition [15]: 350 zone of inhibition units; Zone of inhibition (L1210 [16]): 0 zone of inhibition units; Zone of inhibition (HCT-116 [17]): 490 zone of inhibition units
25 | O=C(NS(=O)(=O)c1cnc(Cl)s1)c1ccc(Cl)cc1Cl | 1.09 µM | 
26 | N#Cc1ccc(S(=O)(=O)NC(=O)c2ccc(Cl)cc2Cl)s1 | 3.16 µM | 
27 | O=C(NS(=O)(=O)c1cc2ccccc2o1)c1ccc(Cl)cc1Cl | 0.97 µM | 
28 | CN1CCc2ccc(S(=O)(=O)NC(=O)c3ccc(Cl)cc3Cl)cc21 | 1.54 µM | Zone of inhibition (L1210 [18]): 60 zone of inhibition units; Zone of inhibition [19]: 330 zone of inhibition units; Zone of inhibition (HCT-116 [9]): 630 zone of inhibition units
29 | CCc1ccc(S(=O)(=O)NC(=O)c2ccc(Cl)cc2Cl)s1 | 0.31 µM | 
30 | COc1ccc(S(=O)(=O)NC(=O)c2ccc(Cl)cc2Cl)s1 | 0.68 µM | 
31 | O=C(NS(=O)(=O)c1cc(Br)cs1)c1ccc(Cl)cc1Cl | 0.6 µM | 
32 | Cc1csc(S(=O)(=O)NC(=O)c2ccc(Cl)cc2Cl)c1 | 0.7 µM | 
33 | O=C(NS(=O)(=O)c1cc(Cl)c(Br)s1)c1ccc(Cl)cc1Cl | 0.76 µM | 
34 | O=C(NS(=O)(=O)c1ccsc1)c1ccc(Cl)cc1Cl | 1.27 µM | 
35 | O=C(NS(=O)(=O)c1ccc2ccsc2c1)c1ccc(Cl)cc1Cl | 0.64 µM | 
36 | O=C(NS(=O)(=O)c1ccc2cc[nH]c2c1)c1ccc(Cl)cc1Cl | 1.87 µM | 
